High-throughput results as filed in PubChem BioAssay.
This excerpt belongs to a sample that is enriched for hits.
T cruzi HTS = blocks T. cruzi growth inside host cells; 22,000 tested, 4.9% active; intracellular Trypanosoma cruzi in host cells, plate reader; AID 651903; activity score (inhibition), % at 5.01 µM; in the data active means activity score above about 55%;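 further: parasites and compound incubated about four days before reading; 0% = median of neutral control wells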
A1 apoptosis 2 = A1 inhibition read as caspase activation | MEF A1-2A-BIM cells, caspase-Glo luminescence, 3 h; percent of clofoctol response, DMSO zero | caspase activation, % (concentration not given with the values) | 24,000 tested, under 10 active; in the data active means caspase activation above about 5.9%
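Material: mouse embryonic fibroblasts co-expressing A1 and BIM (A1-2A-BIM), primed for A1 dependence / Quantity: 2500 cells/well / Buffer or medium: RPMI-1640 growth medium with 10% FBS / Doses: 50 nL compound per well, pinned / Schedule: 3 h compound exposure at 37 °C / Signal: Caspase-Glo luminescence (DEVD substrate) / Measure: Caspase-3/7 activation, seen as rise in luminescence signal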
INS-1E rescue = INS-1E beta cell protection from cytokine death; 20,000 tested, 0.1% active; INS-1E cytokine-induced death, ATP luminescence, 48 h; normalised: neutral wells 0, positive control 100; AID 488910; protection from cytokine-induced ATP loss, % at 10 µM;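 active means mean replicate protection from cytokine-induced ATP loss at least 50% and at least 75% of replicates each reaching 50%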
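assay system = INS-1E rat insulinoma cells | amount = 8000 cells per well | medium = phenol-red-free RPMI with 5% fetal bovine serum | doses = one compound concentration, pin transfer | timing = 48 h cytokine plus compound treatment, 10 min reagent incubation | also added = IL-1β, TNF-α and IFN-γ cytokine mix | signal = CellTiter-Glo luminescence measuring cellular ATP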
Starred values were filed as active, the others as inactive; . = not tested or not shown.

SMILES	T cruzi HTS	A1 apoptosis 2	INS-1E rescue
COC(=O)CCCCCCC(=O)N/N=C/C[C@@H](C)CCC=C(C)C	0	0	-9
C[C@H](CO)N1C[C@H](C)[C@H](CN(C)S(=O)(=O)c2ccc(Cl)cc2)Oc2ccc(NC(=O)Nc3ccc(C(F)(F)F)cc3)cc2CC1=O	63*	.	-9
CNC[C@@H]1Oc2ccc(NC(=O)Nc3ccc(F)cc3)cc2CC(=O)N([C@@H](C)CO)C[C@H]1C	.	0	.
COc1ccc(S(=O)(=O)N(C)C[C@H]2Oc3ccc(NC(=O)Nc4ccc(C(F)(F)F)cc4)cc3CC(=O)N([C@H](C)CO)C[C@@H]2C)cc1	.	2	.
C[C@@H]1CN([C@@H](C)CO)C(=O)c2cc(NC(=O)CCN3CCOCC3)ccc2O[C@H]1CN(C)C(=O)Nc1cccc2ccccc12	-11	-1	7
O=C(CCCCCCC(=O)N/N=C/c1cccnc1Br)NO	.	1	.
C[C@H]1CN([C@@H](C)CO)C(=O)c2cc(NC(=O)Nc3ccc(C(F)(F)F)cc3)ccc2O[C@@H]1CN(C)CC1CCCCC1	5	1	-1
C[C@H](CO)N1C[C@H](C)[C@@H](CN(C)CC2CC2)Oc2c(NC(=O)Nc3ccc4c(c3)OCO4)cccc2C1=O	58*	0	-5
COc1ccc(NC(=O)Nc2ccc3c(c2)CC(=O)N([C@@H](C)CO)C[C@H](C)[C@H](CN(C)Cc2ccc(Cl)c(Cl)c2)O3)cc1	64*	.	-45
C[C@@H]1CN([C@@H](C)CO)C(=O)Cc2cc(NC(=O)Nc3ccc(F)cc3)ccc2O[C@H]1CN(C)Cc1ccc(C(=O)Nc2ccccc2N)cc1	.	-1	.
Cc1noc(C)c1NC(=O)N(C)C[C@H]1OCCCC[C@@H](C)Oc2ccc(N(C)C)cc2C(=O)N([C@H](C)CO)C[C@H]1C	.	0	.
CC(C)NC(=O)Nc1ccc2c(c1)C(=O)N([C@@H](C)CO)C[C@H](C)[C@@H](CN(C)CC1CCCCC1)O2	-49	0	5
Cc1ccc(S(=O)(=O)N(C)C[C@H]2Oc3ccc(NC(=O)Nc4ccc(C(F)(F)F)cc4)cc3CC(=O)N([C@@H](C)CO)C[C@H]2C)cc1	58*	1	-36
COc1ccc(NC(=O)N(C)C[C@H]2Oc3ccc(NC(=O)CCCCCC(=O)Nc4ccccc4N)cc3CC(=O)N([C@H](C)CO)C[C@H]2C)cc1	-31	.	-1
C[C@H](CO)N1C[C@H](C)[C@@H](CN(C)S(=O)(=O)c2cccs2)Oc2c(NS(C)(=O)=O)cccc2C1=O	-19	0	7
COc1ccc(S(=O)(=O)Nc2ccc3c(c2)CC(=O)N([C@@H](C)CO)C[C@@H](C)[C@H](CN(C)S(=O)(=O)c2ccc(Cl)cc2)O3)cc1	.	3	.
CC(C)NC(=O)N(C)C[C@@H]1OCCCC[C@H](C)Oc2ccc(NC(=O)Nc3ccc(C(F)(F)F)cc3)cc2C(=O)N([C@H](C)CO)C[C@@H]1C	.	0	.
CNC[C@@H]1Oc2c(NS(=O)(=O)c3ccc(F)cc3)cccc2C(=O)N([C@H](C)CO)C[C@H]1C	-4	.	4
C[C@@H]1CCCCO[C@@H](CN(C)Cc2ccc(C(F)(F)F)cc2)[C@@H](C)CN([C@H](C)CO)C(=O)c2cc(NC(=O)Nc3ccc4c(c3)OCO4)ccc2O1	70*	-1	-13
C[C@@H]1CN([C@H](C)CO)C(=O)c2cccc(NC(=O)c3ccncc3)c2O[C@H]1CN(C)Cc1ccc(C(=O)Nc2ccccc2N)cc1	9	0	0
COc1ccc(S(=O)(=O)N(C)C[C@@H]2Oc3c(NC(=O)Nc4ccc(C(F)(F)F)cc4)cccc3C(=O)N([C@@H](C)CO)C[C@@H]2C)cc1	61*	0	-59
C[C@@H]1CN([C@H](C)CO)C(=O)Cc2cc(NS(=O)(=O)c3ccccc3)ccc2O[C@H]1CN(C)C(=O)Nc1ccc2c(c1)OCO2	-8	-1	-4
Cc1ccc(S(=O)(=O)Nc2ccc3c(c2)CC(=O)N([C@@H](C)CO)C[C@@H](C)[C@@H](CN(C)Cc2ccc4c(c2)OCO4)O3)cc1	27	-2	-3
C[C@@H]1CN([C@H](C)CO)C(=O)Cc2cc(NS(=O)(=O)c3ccc(F)cc3)ccc2O[C@H]1CN(C)Cc1ccc(Oc2ccccc2)cc1	66*	-1	-45
C[C@@H]1CN([C@H](C)CO)C(=O)c2cccc(NC(=O)Nc3ccc(C(F)(F)F)cc3)c2O[C@H]1CN(C)C(=O)Nc1ccc(C(F)(F)F)cc1	75*	0	-71
SMILES	T cruzi HTS	A1 apoptosis 2	INS-1E rescue
C[C@@H]1CN([C@H](C)CO)C(=O)c2cccc(NC(=O)c3ccncc3)c2O[C@@H]1CN(C)Cc1ccc(Oc2ccccc2)cc1	81*	-1	-16
COc1ccc(CN(C)C[C@@H]2Oc3ccc(NS(=O)(=O)c4ccc(C)cc4)cc3CC(=O)N([C@@H](C)CO)C[C@H]2C)cc1	.	-1	.
Cc1noc(C)c1NC(=O)N(C)C[C@H]1Oc2ccc(NS(=O)(=O)c3c(C)noc3C)cc2C(=O)N([C@@H](C)CO)C[C@H]1C	-21	0	0
C[C@@H]1CN([C@H](C)CO)C(=O)c2cc(NC(=O)Nc3ccccc3)ccc2O[C@@H](C)CCCCO[C@H]1CN(C)S(=O)(=O)c1cn(C)cn1	.	1	.
C[C@H]1CN([C@@H](C)CO)C(=O)c2cccc(NC(=O)c3nc4ccccc4s3)c2O[C@H]1CN(C)Cc1ccc2c(c1)OCO2	57*	.	-21
C[C@H]1CN([C@@H](C)CO)C(=O)Cc2cc(NS(=O)(=O)c3ccc(Cl)cc3)ccc2O[C@@H]1CN(C)Cc1ccncc1	-27	0	14
CCCC(O)C#Cc1cnc2c(c1)C(=O)N([C@H](C)CO)C[C@H](C)[C@H](CN(C)S(=O)(=O)c1cccs1)O2 (some centres undefined)	12	1	.
COc1ccc(CN(C)C[C@H]2OCCCC[C@H](C)Oc3ccc(NC(=O)Cc4ccccc4)cc3C(=O)N([C@H](C)CO)C[C@H]2C)cc1	.	0	.
C[C@@H]1CN([C@@H](C)CO)C(=O)c2cc(NC(=O)Nc3ccc(C(F)(F)F)cc3)ccc2O[C@H]1CN(C)Cc1ccc(C(=O)Nc2ccccc2N)cc1	39	.	2
COc1ccc(S(=O)(=O)N(C)C[C@H]2Oc3ccc(NC(=O)Nc4ccc(C(F)(F)F)cc4)cc3CC(=O)N([C@@H](C)CO)C[C@H]2C)cc1	65*	0	-12
C[C@H](CO)N1C[C@H](C)[C@H](CN(C)Cc2ccc(C(F)(F)F)cc2)Oc2c(NC(=O)c3nc4ccccc4s3)cccc2C1=O	67*	-1	-79
C[C@@H]1CN([C@@H](C)CO)C(=O)c2cc(NS(=O)(=O)c3ccc(Cl)cc3)ccc2O[C@@H](C)CCCCO[C@@H]1CN(C)Cc1ccc(C(F)(F)F)cc1	.	1	.
C[C@@H]1CN([C@H](C)CO)C(=O)Cc2cc(NS(=O)(=O)c3ccc(Cl)cc3)ccc2O[C@@H]1CN(C)Cc1ccncc1	76*	1	0
C[C@@H]1CN([C@@H](C)CO)C(=O)c2cccc(NC(=O)c3nc4ccccc4s3)c2O[C@@H]1CN(C)C(=O)Nc1ccc2c(c1)OCO2	10	-1	-14
C[C@@H]1CN([C@H](C)CO)C(=O)c2cccc(NC(=O)Nc3ccc4c(c3)OCO4)c2O[C@H]1CN(C)Cc1ccc(-c2ccccc2)cc1	17	.	-7
Cc1ccc(S(=O)(=O)N(C)C[C@H]2Oc3ccc(NS(=O)(=O)c4ccc(F)cc4)cc3CC(=O)N([C@H](C)CO)C[C@@H]2C)cc1	.	-1	.
Cc1noc(C)c1S(=O)(=O)N(C)C[C@@H]1Oc2c(cccc2N(C)C)C(=O)N([C@H](C)CO)C[C@H]1C	12	0	6
C[C@H](CO)N1C[C@H](C)[C@@H](CN(C)Cc2ccc(C(=O)Nc3ccccc3N)cc2)Oc2ccc(N(C)C)cc2CC1=O	.	-1	.
